# From ChEMBL document CHEMBL1255376, “Comparative surveillance study of telavancin activity against recently collected gram-positive clinical isolates from across the United States” (2008)
# Legend:
# Staphylococcus cohnii = assay: Antibacterial activity against methicillin-susceptible coagulase-negative Staphylococcus cohnii clinical isolate by broth microdilution method; assay type: functional
# Outline: (§1)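 MICs by CLSI broth microdilution in frozen trays pre-loaded with serial dilutions of each agent. Quality-control strains run in parallel: E. faecalis ATCC 29212 and ATCC 51299, S. aureus ATCC 29213, S. pneumoniae ATCC 49619. Comparator susceptibility categories follow CLSI breakpoints. Methicillin resistance in staphylococci assigned from the oxacillin MIC.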
# [1] = tested on: Streptococcus constellatus; assay: Antibacterial activity against Streptococcus constellatus clinical isolate by broth microdilution method; assay type: functional
# Outline: (§2)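 MIC by CLSI broth microdilution in frozen microtiter trays holding serial dilutions of each agent, prepared from standard laboratory powders. E. faecalis ATCC 29212 and ATCC 51299, S. aureus ATCC 29213 and S. pneumoniae ATCC 49619 run in parallel as quality-control strains. Comparator susceptibility interpreted with CLSI breakpoints.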
# Staphylococcus aureus [2] = assay: Antibacterial activity against daptomycin-nonsusceptible Staphylococcus aureus isolate 1171063 by broth microdilution method; assay type: functional; outline: as §1
# Staphylococcus xylosus = assay: Antibacterial activity against methicillin-susceptible coagulase-negative Staphylococcus xylosus clinical isolate by broth microdilution method; assay type: functional; outline: as §1
# Staphylococcus capitis [3] = assay: Antibacterial activity against daptomycin-nonsusceptible Staphylococcus capitis isolate 1285355 by broth microdilution method; assay type: functional; outline: as §2
# Staphylococcus aureus [4] = assay: Antibacterial activity against daptomycin-nonsusceptible Staphylococcus aureus isolate 1176127 by broth microdilution method; assay type: functional; outline: as §1
# Staphylococcus capitis [5] = assay: Antibacterial activity against methicillin-resistant coagulase-negative Staphylococcus capitis clinical isolate by broth microdilution method; assay type: functional; outline: as §1
# [6] = tested on: Staphylococcus saprophyticus; assay: Antibacterial activity against methicillin-resistant coagulase-negative Staphylococcus saprophyticus clinical isolate by broth microdilution method; assay type: functional; outline: as §1
# Streptococcus equinus = assay: Antibacterial activity against Streptococcus bovis clinical isolate by broth microdilution method; assay type: functional; outline: as §2
# Staphylococcus aureus [7] = assay: Antibacterial activity against methicillin-resistant Staphylococcus aureus clinical isolate by broth microdilution method; assay type: functional; outline: as §1
# [8] = tested on: Staphylococcus haemolyticus; assay: Antibacterial activity against methicillin-resistant coagulase-negative Staphylococcus haemolyticus clinical isolate by broth microdilution method; assay type: functional; outline: as §1
# Streptococcus sp. = assay: Antibacterial activity against Streptococcus sp. clinical isolate by broth microdilution method; assay type: functional
# Outline: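 MIC by CLSI broth microdilution in frozen microtiter trays holding serial dilutions of each agent, prepared from standard laboratory powders. Comparator susceptibility interpreted with CLSI breakpoints.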
# Enterococcus faecalis [9] = assay: Antibacterial activity against vancomycin-resistant and teichoplanin-susceptible Enterococcus faecalis clinical isolate by broth microdilution method; assay type: functional; outline: as §1
# Staphylococcus aureus [10] = assay: Antibacterial activity against methicillin-susceptible Staphylococcus aureus clinical isolate by broth microdilution method; assay type: functional; outline: as §1
# [11] = tested on: Staphylococcus haemolyticus; assay: Antibacterial activity against methicillin-susceptible coagulase-negative Staphylococcus haemolyticus clinical isolate by broth microdilution method; assay type: functional; outline: as §1
# Mammaliicoccus sciuri = assay: Antibacterial activity against methicillin-resistant coagulase-negative Staphylococcus sciuri clinical isolate by broth microdilution method; assay type: functional; outline: as §1
# Staphylococcus aureus [12] = assay: Antibacterial activity against daptomycin-nonsusceptible Staphylococcus aureus isolate 1285404 by broth microdilution method
# Streptococcus agalactiae = assay: Antibacterial activity against Streptococcus agalactiae clinical isolate by broth microdilution method; assay type: functional; outline: as §2
# Staphylococcus hominis = assay: Antibacterial activity against methicillin-resistant coagulase-negative Staphylococcus hominis clinical isolate by broth microdilution method; assay type: functional; outline: as §1
# Staphylococcus = assay: Antibacterial activity against methicillin-resistant coagulase-negative unspeciated Staphylococcus clinical isolate by broth microdilution method; assay type: functional; outline: as §1
# Staphylococcus simulans [13] = assay: Antibacterial activity against methicillin-susceptible coagulase-negative Staphylococcus simulans clinical isolate by broth microdilution method; assay type: functional; outline: as §1
# [14] = tested on: Staphylococcus epidermidis; assay: Antibacterial activity against methicillin-susceptible coagulase-negative Staphylococcus epidermidis clinical isolate by broth microdilution method; assay type: functional; outline: as §1
# Staphylococcus warneri = assay: Antibacterial activity against methicillin-susceptible coagulase-negative Staphylococcus warneri clinical isolate by broth microdilution method; assay type: functional; outline: as §1
# Enterococcus faecalis [15] = assay: Antibacterial activity against vancomycin-susceptible Enterococcus faecalis clinical isolate by broth microdilution method; assay type: functional; outline: as §1
# Staphylococcus simulans [16] = assay: Antibacterial activity against methicillin-resistant coagulase-negative Staphylococcus simulans clinical isolate by broth microdilution method; assay type: functional; outline: as §1
smiles,measurement,setting,value
CCCCCCCCCC(=O)N[C@@H](Cc1c[nH]c2ccccc12)C(=O)N[C@H](CC(N)=O)C(=O)N[C@@H](CC(=O)O)C(=O)N[C@@H]1C(=O)NCC(=O)N[C@@H](CCCN)C(=O)N[C@@H](CC(=O)O)C(=O)N[C@H](C)C(=O)N[C@@H](CC(=O)O)C(=O)NCC(=O)N[C@H](CO)C(=O)N[C@@H]([C@H](C)CC(=O)O)C(=O)N[C@@H](CC(=O)c2ccccc2N)C(=O)O[C@@H]1C,MIC50,Staphylococcus cohnii,0.5 µg/mL
same,MIC90,Staphylococcus cohnii,1 µg/mL
same,MIC50,[1],0.25 µg/mL
same,MIC90,[1],1 µg/mL
same,MIC,Staphylococcus aureus [2],> 1 µg/mL
same,MIC50,Staphylococcus xylosus,0.5 µg/mL
same,MIC90,Staphylococcus xylosus,1 µg/mL
same,MIC,Staphylococcus capitis [3],> 1 µg/mL
same,MIC,Staphylococcus aureus [4],> 1 µg/mL
same,MIC50,Staphylococcus capitis [5],0.5 µg/mL
same,MIC90,Staphylococcus capitis [5],1 µg/mL
same,MIC50,[6],0.5 µg/mL
same,MIC90,[6],1 µg/mL
same,MIC50,Streptococcus equinus,0.25 µg/mL
same,MIC90,Streptococcus equinus,1 µg/mL
same,MIC50,Staphylococcus aureus [7],0.5 µg/mL
same,MIC90,Staphylococcus aureus [7],0.5 µg/mL
same,MIC50,[8],0.5 µg/mL
same,MIC90,[8],1 µg/mL
same,MIC50,Streptococcus sp.,0.25 µg/mL
same,MIC90,Streptococcus sp.,1 µg/mL
same,MIC,Enterococcus faecalis [9],0.5 µg/mL
same,MIC50,Staphylococcus aureus [10],0.5 µg/mL
same,MIC90,Staphylococcus aureus [10],0.5 µg/mL
same,MIC50,[11],0.5 µg/mL
same,MIC90,[11],1 µg/mL
same,MIC50,Mammaliicoccus sciuri,0.5 µg/mL
same,MIC90,Mammaliicoccus sciuri,1 µg/mL
same,MIC,Staphylococcus aureus [12],> 1 µg/mL
same,MIC50,Streptococcus agalactiae,0.25 µg/mL
same,MIC90,Streptococcus agalactiae,0.25 µg/mL
same,MIC50,Staphylococcus hominis,0.5 µg/mL
same,MIC90,Staphylococcus hominis,1 µg/mL
same,MIC50,Staphylococcus,0.5 µg/mL
same,MIC90,Staphylococcus,1 µg/mL
same,MIC50,Staphylococcus simulans [13],0.5 µg/mL
same,MIC90,Staphylococcus simulans [13],1 µg/mL
same,MIC50,[14],0.5 µg/mL
same,MIC90,[14],1 µg/mL
same,MIC50,Staphylococcus warneri,0.5 µg/mL
same,MIC90,Staphylococcus warneri,1 µg/mL
same,MIC50,Enterococcus faecalis [15],1 µg/mL
same,MIC90,Enterococcus faecalis [15],1 µg/mL
same,MIC50,Staphylococcus simulans [16],0.5 µg/mL
same,MIC90,Staphylococcus simulans [16],1 µg/mL
